Laboratory results as given in article PMC2903386 (The Journal of Biological Chemistry, 2010).

Columns and labels:
MMP-2 = MMP-2 (Homo sapiens, UniProt P08253); assay: Cleavage by purified MMP-2; assay type: in vitro ADME; conditions: 5 μM Cy5-labeled peptide, 50 nM enzyme, 2 h, Tricine gel, UVP software
Summary of the method: (§1)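 Commercial active purified enzymes were each used at 50 nM with 5 μM Cy5-labeled test peptide in the manufacturer's recommended buffer. The figure legend gives 2 h; the methods text gives 4 h. Samples were boiled 1 min in Tricine sample buffer, run on 10–20% Tricine gels and imaged (ex 628 ± 20 nm, em >700 nm). Percent cleaved versus uncleaved was quantitated from gel fluorescence.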

MMP-9 = MMP-9 (Homo sapiens, UniProt P14780); assay: Cleavage by purified MMP-9; assay type: in vitro ADME; conditions: 5 μM Cy5-labeled peptide, 50 nM enzyme, 2 h, Tricine gel, UVP software
Summary of the method: as §1

MMP-14 = assay: Cleavage by purified MMP-14; assay type: in vitro ADME
Summary of the method: as §1

kallikrein 5 = kallikrein 5 (Homo sapiens, UniProt Q9Y337); assay: Cleavage by purified kallikrein 5; assay type: in vitro ADME; conditions: 5 μM Cy5-labeled peptide, 50 nM enzyme, 2 h, Tricine gel, UVP software
Summary of the method: as §1

thrombin = thrombin (Homo sapiens, UniProt P00734); assay: Cleavage by purified thrombin; assay type: in vitro ADME; conditions: 5 μM Cy5-labeled peptide, 50 nM enzyme, 2 h, Tricine gel, UVP software
Summary of the method: as §1

[1] = target: urokinase plasminogen activator (Homo sapiens, UniProt P00749); assay: Cleavage by purified urokinase plasminogen activator; assay type: in vitro ADME
Summary of the method: as §1

[2] = target: tissue plasminogen activator (Homo sapiens, UniProt P00750); assay: Cleavage by purified tissue plasminogen activator; assay type: in vitro ADME; conditions: 5 μM Cy5-labeled peptide, 50 nM enzyme, 2 h, Tricine gel, UVP software
Summary of the method: as §1

factor VIIa = assay: Cleavage by purified factor VIIa; assay type: in vitro ADME; conditions: human
Summary of the method: as §1

factor IXa = factor IXa (Homo sapiens, UniProt P00740); assay: Cleavage by purified factor IXa; assay type: in vitro ADME; conditions: 5 μM Cy5-labeled peptide, 50 nM enzyme, 2 h, Tricine gel, UVP software
Summary of the method: as §1

factor Xa = factor Xa (Homo sapiens, UniProt P00742); assay: Cleavage by purified factor Xa; assay type: in vitro ADME; conditions: 5 μM Cy5-labeled peptide, 50 nM enzyme, 2 h, Tricine gel, UVP software
Summary of the method: as §1

factor XIa = factor XIa (Homo sapiens, UniProt P03951); assay: Cleavage by purified factor XIa; assay type: in vitro ADME; conditions: 5 μM Cy5-labeled peptide, 50 nM enzyme, 2 h, Tricine gel, UVP software
Summary of the method: as §1

factor XIIa = factor XIIa (Homo sapiens, UniProt P00748); assay: Cleavage by purified factor XIIa; assay type: in vitro ADME; conditions: 5 μM Cy5-labeled peptide, 50 nM enzyme, 2 h, Tricine gel, UVP software
Summary of the method: as §1

cathepsin B = cathepsin B (Homo sapiens, UniProt P07858); assay: Cleavage by purified cathepsin B; assay type: in vitro ADME; conditions: 5 μM Cy5-labeled peptide, 50 nM enzyme, 2 h, Tricine gel, UVP software
Summary of the method: as §1

cathepsin L = cathepsin L (Homo sapiens, UniProt P07711); assay: Cleavage by purified cathepsin L; assay type: in vitro ADME; conditions: 5 μM Cy5-labeled peptide, 50 nM enzyme, 2 h, Tricine gel, UVP software
Summary of the method: as §1

cathepsin H = assay: Cleavage by purified cathepsin H; assay type: in vitro ADME; conditions: human
Summary of the method: as §1

MMP-8 = MMP-8 (Homo sapiens, UniProt P22894); assay: Cleavage by purified MMP-8; assay type: in vitro ADME; conditions: purified enzyme; data not shown
MMP-13 = MMP-13 (Homo sapiens, UniProt P45452); assay: Cleavage by purified MMP-13; assay type: in vitro ADME; conditions: purified enzyme; data not shown
matriptase = matriptase (Homo sapiens, UniProt Q9Y5Y6); assay: Cleavage by purified matriptase; assay type: in vitro ADME; conditions: purified enzyme; data not shown
legumain = legumain (Homo sapiens, UniProt Q99538); assay: Cleavage by purified legumain; assay type: in vitro ADME; conditions: purified enzyme; data not shown
MMP12 = MMP12 (Homo sapiens, UniProt P39900); assay: Cleavage by purified MMP12; assay type: in vitro ADME; conditions: purified enzyme; at times only visible upon gel overexposure
pancreatic elastase = pancreatic elastase (Sus scrofa, UniProt P00772); assay: Cleavage by pancreatic elastase; assay type: in vitro ADME, porcine; conditions: 5 μM Cy5-labeled peptide, pancreatic elastase (ELA-1), gel
Summary of the method: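 5 μM Cy5-labeled test peptide was exposed to pancreatic elastase (ELA-1), with or without 60 μM α1-antitrypsin. Neutrophil/leukocyte elastase (two sources) and tumor extract (2.0 to 0.25%) were tested in parallel. Cleavage was read from fluorescent Tricine gel electrophoresis.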

leukocyte elastase = leukocyte elastase (Homo sapiens, UniProt P08246); assay: Cleavage by leukocyte elastase; assay type: in vitro ADME; conditions: 5 μM Cy5-labeled peptide, leukocyte elastase (ELA-2 from a different source), gel
Summary of the method: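 Commercial active-form purified enzyme at 50 nm was incubated with 5 μm Cy5-labeled peptide in the manufacturer's recommended buffer. Samples were mixed with Tricine sample buffer, boiled 1 min, and resolved on 10–20% Tricine acrylamide gels. Gels were imaged quantitatively at excitation 628 ± 20 nm and emission >700 nm, and the percentage of cleaved versus uncleaved peptide was quantified.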

[3] = Tumor standardized uptake value; assay type: in vivo; conditions: PyMT, mouse, iv, 10 nmol
Tumor uptake = assay type: in vivo; conditions: nude, mouse, tumor (MDA-MB-435 M4A4 xenograft), iv, 10 nmol
Summary of the method: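 After imaging, mice were euthanized with isoflurane. 30 mg of each tissue was homogenized in 100 μl Tris pH 7.6 with 1% SDS, heated to 85 °C for 10 min, microwaved 10 s and spun at 20,500 × g for 15 min, then imaged. Tissue-specific spiked standards calibrated fluorescence. SUV = tissue peptide molality ÷ injected dose (mol/kg body weight). Values are means ± S.D.; two-tailed t tests.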

PyMT mammary tumors = assay: Fluorescence imaging contrast in PyMT tumor-bearing mice; assay type: in vivo, mouse; conditions: live mice, 100 μl of 100 μM Cy5-labeled ACPP, imaged 6 h post injection
Summary of the method: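 PyMT transgenic mice bearing spontaneous mammary tumors were anesthetized with ketamine 80 mg/kg plus midazolam 5 mg/kg (1:1) and weighed. They were injected via the tail vein with Cy5 peptide: free peptide 100 μl of 100 μM (10 nmol) or albumin-reactive peptide 100 μl of 30 μM (3 nmol). Maestro imaging (ex 640 ± 24 nm, em >700 nm) was done at 6 h or 48 h, comparing tumor with adjacent normal tissue.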

[4] = Cleavage of ACPP by PyMT tumor cystic fluid; assay type: in vitro ADME, mouse; conditions: 5 μM Cy5-labeled peptide, 2% cystic fluid from PyMT tumors, 2 h, 37 °C, gel
Summary of the method: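 Cystic fluid was aspirated with a 28-gauge syringe from surgically exposed fluid-filled mammary tumor nodules of PyMT mice. 5 μM Cy5 peptide in PBS with 1 μM ZnCl2 was digested with cystic fluid (2%) at 37 °C. Aliquots were taken from 20 min to 18 h, with 2 h reported. Protease inhibitors (e.g. Ca-DTPA, TPEN, aprotinin, E-64, leupeptin, pepstatin A) were used at manufacturers' recommended concentrations. Read-out was gel fluorescence.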

[5] = Effect of inhibitors on cleavage of RLQLKL ACPP by PyMT tumor cystic fluid; assay type: biochemical, mouse; conditions: 5 μM Cy5-labeled RLQLKL ACPP, 2% cystic fluid, 2 h; 5 mM Ca-DTPA, 50 μM TPEN, 18 μM SB3CT, 50 nM GM6001, 0.26 μM prinomastat, 150 nM aprotinin, 100 μM leupeptin, 60 μM α1-antitrypsin; gel
Summary of the method: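 Cystic fluid was aspirated by syringe from surgically exposed fluid-filled mammary tumor nodules of PyMT mice. The 5 μm Cy5 peptide was incubated at 37 °C for 2 h in PBS with 1 μm ZnCl2. Inhibitors were used at manufacturer-recommended concentrations, including 10 μm E-64, 1 μm pepstatin A, protease inhibitor mixture III (1:1000) and mixture III plus DTPA. Cleavage was read by Tricine gel electrophoresis and Cy5 fluorescence imaging.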

[6] = Effect of inhibitors on cleavage of RLQLKL ACPP by tumor extract; assay type: biochemical, mouse; conditions: 5 μM Cy5-labeled RLQLKL ACPP, tumor extract 2.0 to 0.25%; 60 μM α1-antitrypsin; gel
Summary of the method: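 Fresh tumor tissue was gently homogenized in PBS on ice and spun at 14,000 × g for 1 min; the supernatant served as the extract. The 5 μm Cy5 peptide was digested at 37 °C in PBS containing 1 μm ZnCl2, with or without 60 μm α1-antitrypsin. Aliquots were taken from 20 min to 18 h, with the 2-h point reported. Cleavage was quantified by Tricine gel and fluorescence imaging.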

plasmin = plasmin (Homo sapiens, UniProt P00747); assay: Effect of inhibitor on plasmin cleavage of RLQLKL ACPP; assay type: biochemical; conditions: 5 μM Cy5-labeled RLQLKL ACPP, gel

Chain of pancreatic elastase (P00772 27-266): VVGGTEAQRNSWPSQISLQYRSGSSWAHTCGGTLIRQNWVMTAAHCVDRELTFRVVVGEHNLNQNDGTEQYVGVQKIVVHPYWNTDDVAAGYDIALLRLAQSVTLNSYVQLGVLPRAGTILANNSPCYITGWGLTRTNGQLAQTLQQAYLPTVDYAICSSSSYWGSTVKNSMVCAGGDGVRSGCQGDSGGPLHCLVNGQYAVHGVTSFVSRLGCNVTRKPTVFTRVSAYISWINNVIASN
Chain of factor XIa (P03951 388-625 limits assumed): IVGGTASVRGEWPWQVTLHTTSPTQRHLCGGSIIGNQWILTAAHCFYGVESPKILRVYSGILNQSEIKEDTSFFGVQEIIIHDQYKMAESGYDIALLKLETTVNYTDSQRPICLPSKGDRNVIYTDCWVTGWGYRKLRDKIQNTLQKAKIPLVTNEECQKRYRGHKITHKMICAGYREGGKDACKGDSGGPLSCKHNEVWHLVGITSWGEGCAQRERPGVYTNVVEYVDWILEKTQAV
Chain of factor XIa (P03951 19-387 partner limits assumed): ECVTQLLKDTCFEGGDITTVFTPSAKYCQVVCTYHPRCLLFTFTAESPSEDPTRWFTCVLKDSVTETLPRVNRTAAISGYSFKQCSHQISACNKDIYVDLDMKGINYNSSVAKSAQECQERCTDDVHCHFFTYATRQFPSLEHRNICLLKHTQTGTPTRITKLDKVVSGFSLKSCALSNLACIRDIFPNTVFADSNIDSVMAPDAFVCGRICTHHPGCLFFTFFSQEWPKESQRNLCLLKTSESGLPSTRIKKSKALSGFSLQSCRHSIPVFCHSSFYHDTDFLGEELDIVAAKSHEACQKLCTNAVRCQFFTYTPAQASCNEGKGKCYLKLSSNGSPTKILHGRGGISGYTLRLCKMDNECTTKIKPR
Chain of leukocyte elastase (P08246 30-267): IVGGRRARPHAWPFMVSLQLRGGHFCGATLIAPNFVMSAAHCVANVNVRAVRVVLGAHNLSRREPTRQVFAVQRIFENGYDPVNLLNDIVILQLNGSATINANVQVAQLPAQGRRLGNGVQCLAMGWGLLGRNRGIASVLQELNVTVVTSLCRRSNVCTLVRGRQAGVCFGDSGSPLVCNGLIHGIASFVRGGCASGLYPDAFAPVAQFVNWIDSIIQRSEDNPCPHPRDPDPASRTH
Chain of factor IXa (P00740 227-461 limits assumed): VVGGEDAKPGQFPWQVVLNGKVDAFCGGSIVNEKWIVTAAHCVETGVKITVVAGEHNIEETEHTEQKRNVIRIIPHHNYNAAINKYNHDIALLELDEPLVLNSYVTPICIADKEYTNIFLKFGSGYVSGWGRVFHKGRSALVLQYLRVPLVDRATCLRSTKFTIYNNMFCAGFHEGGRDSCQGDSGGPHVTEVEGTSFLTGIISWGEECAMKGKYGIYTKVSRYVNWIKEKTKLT
Chain of factor IXa (P00740 47-191 partner limits assumed): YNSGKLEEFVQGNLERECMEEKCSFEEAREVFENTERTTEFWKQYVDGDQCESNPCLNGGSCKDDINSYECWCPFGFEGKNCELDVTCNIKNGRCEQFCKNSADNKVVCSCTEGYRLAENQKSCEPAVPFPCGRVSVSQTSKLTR
Chain of factor XIIa (P00748 373-615 limits assumed): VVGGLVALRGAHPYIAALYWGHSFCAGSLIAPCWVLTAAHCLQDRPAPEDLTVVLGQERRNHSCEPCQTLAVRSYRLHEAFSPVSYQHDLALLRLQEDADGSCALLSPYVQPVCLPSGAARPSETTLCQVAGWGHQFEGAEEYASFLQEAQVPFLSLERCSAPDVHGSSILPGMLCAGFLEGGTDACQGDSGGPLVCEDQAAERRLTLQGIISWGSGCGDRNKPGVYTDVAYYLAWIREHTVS
Chain of tissue plasminogen activator (P00750 36-562): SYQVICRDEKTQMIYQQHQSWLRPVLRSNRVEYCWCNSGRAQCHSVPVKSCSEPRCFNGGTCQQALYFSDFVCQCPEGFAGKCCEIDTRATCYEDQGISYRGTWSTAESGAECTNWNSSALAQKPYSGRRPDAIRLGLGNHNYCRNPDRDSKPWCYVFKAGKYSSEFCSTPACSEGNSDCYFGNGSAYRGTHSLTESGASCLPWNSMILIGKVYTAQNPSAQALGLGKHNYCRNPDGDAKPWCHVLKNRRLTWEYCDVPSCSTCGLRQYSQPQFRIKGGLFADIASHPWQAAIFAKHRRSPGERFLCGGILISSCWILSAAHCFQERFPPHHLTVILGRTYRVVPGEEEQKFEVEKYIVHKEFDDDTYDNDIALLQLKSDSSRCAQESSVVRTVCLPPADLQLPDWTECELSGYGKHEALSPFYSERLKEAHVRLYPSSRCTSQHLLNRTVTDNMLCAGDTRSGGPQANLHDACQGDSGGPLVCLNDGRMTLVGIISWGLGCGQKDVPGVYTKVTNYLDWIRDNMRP
Chain of kallikrein 5 (Q9Y337 67-293 limits assumed): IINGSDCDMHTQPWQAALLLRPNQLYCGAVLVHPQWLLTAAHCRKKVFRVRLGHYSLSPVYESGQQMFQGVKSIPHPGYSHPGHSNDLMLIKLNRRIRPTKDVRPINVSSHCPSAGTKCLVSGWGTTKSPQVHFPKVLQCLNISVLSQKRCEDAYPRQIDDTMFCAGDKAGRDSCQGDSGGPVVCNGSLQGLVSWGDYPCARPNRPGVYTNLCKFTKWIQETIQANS
Chain of factor Xa (P00742 235-488 limits assumed): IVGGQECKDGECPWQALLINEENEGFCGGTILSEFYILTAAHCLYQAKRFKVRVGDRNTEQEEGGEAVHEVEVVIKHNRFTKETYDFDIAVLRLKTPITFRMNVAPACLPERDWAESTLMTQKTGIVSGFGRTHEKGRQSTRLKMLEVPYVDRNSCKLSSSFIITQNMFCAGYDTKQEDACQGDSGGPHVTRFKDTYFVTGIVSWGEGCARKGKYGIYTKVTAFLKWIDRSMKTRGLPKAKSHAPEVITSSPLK
Chain of factor Xa (P00742 41-179 partner limits assumed): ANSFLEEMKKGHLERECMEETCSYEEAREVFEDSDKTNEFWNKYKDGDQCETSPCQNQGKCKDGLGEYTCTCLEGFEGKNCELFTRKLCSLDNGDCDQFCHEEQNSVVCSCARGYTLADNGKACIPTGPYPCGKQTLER
Chain of cathepsin L (P07711 114-333): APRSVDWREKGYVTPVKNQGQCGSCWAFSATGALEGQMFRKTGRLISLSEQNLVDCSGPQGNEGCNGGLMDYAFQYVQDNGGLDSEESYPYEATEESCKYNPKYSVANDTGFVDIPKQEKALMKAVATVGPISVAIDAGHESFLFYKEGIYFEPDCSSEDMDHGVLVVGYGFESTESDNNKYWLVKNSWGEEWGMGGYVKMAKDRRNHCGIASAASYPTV
Chain of MMP-9 (P14780 107-707 limits assumed): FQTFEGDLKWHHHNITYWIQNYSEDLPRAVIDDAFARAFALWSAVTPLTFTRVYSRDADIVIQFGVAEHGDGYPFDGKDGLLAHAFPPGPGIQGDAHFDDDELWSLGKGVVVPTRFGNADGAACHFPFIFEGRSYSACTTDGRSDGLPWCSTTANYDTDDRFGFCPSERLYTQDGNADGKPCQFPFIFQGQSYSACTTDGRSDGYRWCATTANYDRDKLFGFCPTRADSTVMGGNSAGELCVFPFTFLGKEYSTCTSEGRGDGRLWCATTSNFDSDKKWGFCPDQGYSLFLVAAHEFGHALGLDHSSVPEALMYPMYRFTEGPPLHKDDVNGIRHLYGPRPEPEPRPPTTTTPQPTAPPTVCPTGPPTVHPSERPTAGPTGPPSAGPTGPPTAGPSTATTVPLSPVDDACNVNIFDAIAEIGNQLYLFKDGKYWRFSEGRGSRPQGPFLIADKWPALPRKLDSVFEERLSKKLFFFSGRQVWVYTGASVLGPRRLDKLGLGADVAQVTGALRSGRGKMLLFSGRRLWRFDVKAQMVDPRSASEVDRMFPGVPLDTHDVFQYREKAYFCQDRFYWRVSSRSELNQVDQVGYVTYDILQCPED
Chain of legumain (Q99538 18-323 limits assumed, species assumed): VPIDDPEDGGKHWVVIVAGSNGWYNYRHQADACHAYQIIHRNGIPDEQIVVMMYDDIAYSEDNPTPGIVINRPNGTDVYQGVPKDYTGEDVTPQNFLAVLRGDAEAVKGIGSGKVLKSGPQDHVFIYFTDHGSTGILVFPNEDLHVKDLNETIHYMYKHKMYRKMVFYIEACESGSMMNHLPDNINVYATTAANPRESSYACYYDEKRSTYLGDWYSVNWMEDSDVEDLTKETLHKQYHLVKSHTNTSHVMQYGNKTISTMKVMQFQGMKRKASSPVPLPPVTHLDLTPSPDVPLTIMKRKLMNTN
Chain of MMP-2 (P08253 110-660): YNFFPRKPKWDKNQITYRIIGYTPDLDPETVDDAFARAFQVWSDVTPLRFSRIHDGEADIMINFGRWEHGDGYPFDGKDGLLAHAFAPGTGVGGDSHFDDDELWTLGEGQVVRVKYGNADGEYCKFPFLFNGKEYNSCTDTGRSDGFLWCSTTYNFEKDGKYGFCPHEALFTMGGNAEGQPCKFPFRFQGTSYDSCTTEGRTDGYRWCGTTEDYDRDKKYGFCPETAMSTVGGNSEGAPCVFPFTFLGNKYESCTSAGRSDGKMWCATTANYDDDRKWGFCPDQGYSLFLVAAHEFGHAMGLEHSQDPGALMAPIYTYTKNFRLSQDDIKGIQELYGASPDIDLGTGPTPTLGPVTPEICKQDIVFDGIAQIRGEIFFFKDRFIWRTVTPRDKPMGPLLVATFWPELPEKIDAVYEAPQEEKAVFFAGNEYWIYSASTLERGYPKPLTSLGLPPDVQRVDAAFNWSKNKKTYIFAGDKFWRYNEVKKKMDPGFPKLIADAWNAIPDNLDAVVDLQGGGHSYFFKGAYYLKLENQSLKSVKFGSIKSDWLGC
Chain of matriptase (Q9Y5Y6 615-855 limits assumed, species assumed): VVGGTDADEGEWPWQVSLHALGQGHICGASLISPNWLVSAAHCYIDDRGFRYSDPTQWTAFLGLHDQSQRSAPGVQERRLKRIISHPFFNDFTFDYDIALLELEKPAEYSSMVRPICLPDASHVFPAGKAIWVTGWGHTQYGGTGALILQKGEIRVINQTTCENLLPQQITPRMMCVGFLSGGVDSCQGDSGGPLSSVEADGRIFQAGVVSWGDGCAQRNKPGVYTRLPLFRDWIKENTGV

With `CC[N+]1=C(C=CC=CC=C2N(CCCCCC(=O)NCCN3C(=O)CC(SC[C@@H](NC(=O)[C@@H](CCCNC(=N)N)NC(=O)[C@@H](CCCNC(=N)N)NC(=O)[C@@H](CCCNC(=N)N)NC(=O)[C@@H](CCCNC(=N)N)NC(=O)[C@@H](CCCNC(=N)N)NC(=O)[C@@H](CCCNC(=N)N)NC(=O)[C@@H](CCCNC(=N)N)NC(=O)[C@@H](CCCNC(=N)N)NC(=O)[C@@H](CCCNC(=N)N)NC(=O)[C@H](CC(C)C)NC(=O)[C@H](CCCCN)NC(=O)[C@H](CC(C)C)NC(=O)[C@H](CCC(N)=O)NC(=O)[C@H](CC(C)C)NC(=O)[C@H](CCCNC(=N)N)NC(=O)CCCCCNC(=O)[C@@H](CCC(=O)O)NC(=O)[C@@H](CCC(=O)O)NC(=O)[C@@H](CCC(=O)O)NC(=O)[C@@H](CCC(=O)O)NC(=O)[C@@H](CCC(=O)O)NC(=O)[C@@H](CCC(=O)O)NC(=O)[C@@H](CCC(=O)O)NC(=O)[C@@H](CCC(=O)O)NC(=O)[C@H](N)CCC(=O)O)C(N)=O)C3=O)c3ccc(S(=O)(=O)O)cc3C2(C)C)C(C)(C)c2cc(S(=O)(=O)[O-])ccc21` (stereo partly drawn) [RLQLKL ACPP] the “percentage of cleavage by MMP-2” value (MMP-2) was “less than 3%”, the “percentage of cleavage by MMP-9” value (MMP-9) was “less than 3%” and the metabolised at 2 h, 5 μM (MMP-14) was < 3%. For the same molecule, the “percentage of cleavage by kallikrein 5” value (kallikrein 5) was “less than 3%”, the “percentage of cleavage by thrombin” value (thrombin) was “less than 3%” and the “percentage of cleavage by urokinase plasminogen activator” value ([1]; 5 μM Cy5-labeled peptide, 50 nM enzyme, 2 h, Tricine gel, UVP software) was “less than 3%”. For the same molecule, the “cleavage by urokinase (in words)” value ([1]; purified enzyme, data not shown) was “no cleavage”, the “percentage of cleavage by tissue plasminogen activator” value [2] was “less than 3%” and the metabolised at 2 h, 5 μM (factor VIIa) was < 3%. The “percentage of cleavage by factor IXa” value (factor IXa) was “less than 3%”, the “percentage of cleavage by factor Xa” value (factor Xa) was “less than 3%” and the “percentage of cleavage by factor XIa” value (factor XIa) was “less than 3%”. For the same molecule, the “percentage of cleavage by factor XIIa” value (factor XIIa) was “less than 3%”, the “percentage of cleavage by cathepsin B” value (cathepsin B) was “less than 3%” and the “percentage of cleavage by cathepsin L” value (cathepsin L) was “less than 3%”. The metabolised at 2 h, 5 μM (cathepsin H) was < 3%, the “cleavage by MMP-8 (in words)” value (MMP-8) was “no cleavage” and the “cleavage by MMP-13 (in words)” value (MMP-13) was “no cleavage”. The “cleavage by matriptase (in words)” value (matriptase) was “no cleavage”, the “cleavage by legumain (in words)” value (legumain) was “no cleavage” and the “cleavage by MMP12 (in words)” value (MMP12) was “minimal cleavage”. The “cleavage by pancreatic elastase (in words)” value (pancreatic elastase) was “effectively cleaved”, the “cleavage by leukocyte elastase (in words)” value (leukocyte elastase) was “effectively cleaved” and the SUV at 6 h [3] was 0.39 ± 0.14 SUV. For the same molecule, the SUV at 6 h (Tumor uptake) was 0.7 ± 0.27 SUV, the “skin uptake versus PLGLAG ACPP (in words)” value (PyMT mammary tumors) was “significantly less” and the “cleavage by cystic fluid (in words)” value [4] was “similarly to tumor tissue extracts”.

B1: serpin F2/α2-antiplasmin: plasmin-specific inhibitor (protein, UniProt P08697 40-491, looked up)
Alpha-2-antiplasmin: NQEQVSPLTLLKLGNQEPGGQTALKSPPGVCSRDPTPEQTHRLARAMMAFTADLFSLVAQTSTCPNLILSPLSVALALSHLALGAQNHTLQRLQQVLHAGSGPCLPHLLSRLCQDLGPGAFRLAARMYLQKGFPIKEDFLEQSEQLFGAKPVSLTGKQEDDLANINQWVKEATEGKIQEFLSGLPEDTVLLLLNAIHFQGFWRNKFDPSLTQRDSFHLDEQFTVPVEMMQARTYPLRWFLLEQPEIQVAHFPFKNNMSFVVLVPTHFEWNVSQVLANLSWDTLHPPLVWERPTKVRLPKLYLKHQMDLVATLSQLGLQELFQAPDLRGISEQSLVVSGVQHQSTLELSEVGVEAAAATSIAMSRMSLSSFSVNRPFLFFIFEDTTGLPLFVGSVRNPNPSAPRELKEQQDSPGNKDFLQSLKGFPRGDKLFGPDLKLVPPMEEDYPQFGSPK
For B1, the “inhibition of cystic fluid cleavage of RLQLKL ACPP (in words)” value [5] was “did not inhibit”, the “inhibition of tumor extract cleavage of RLQLKL ACPP (in words)” value [6] was “did not inhibit” and the “inhibition of plasmin cleavage of RLQLKL ACPP (in words)” value (plasmin) was “did inhibit”.
